Bioassay records as filed in PubChem.
This is a sample that favours compounds with a hit; in the whole collection about 1.9% have one here.
NadD block = inhibitors of S. aureus NadD, primary screen, biochemical, colorimetric, uHTS; hit rate 0.78% among 360,000; AID 602399, 2012; Nicotinate-nucleotide adenylyltransferase NadD (Staphylococcus aureus N315); inhibition, % at 20 µM; purified NadD enzyme, colorimetric absorbance read-out; in the data active = inhibition above about 26%
Tb MetRS inh = T. brucei MetRS inhibitors, primary screen, biochemical, luminescence | purified T. brucei MetRS, ATP depletion, Kinase-Glo luminescence | methionyl-tRNA synthetase (Trypanosoma brucei brucei) | hit rate 0.4% among 360,000 | AID 624268, 2012 | inhibition, % at 11.9 µM;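 active = inhibition above a per-plate cutoff of the control wells' mean inhibition plus 3 SD, cut at about 5.5% in these data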;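 note: 0% = DMSO wells median and 100% = median of wells with control inhibitor compound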
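Dosing: 11.9 µM single point; system: parasite MetRS enzyme; technique: luminescence of leftover ATP; times: 15 min enzyme-compound preincubation, 2 h reaction, 10 min detection, 25 °C; replicates: each compound tested once; read-out basis: percent inhibition relative to median high and low control wells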
Pemphigus Ab inh = inhibitors of pemphigus antibody binding to DSG3, primary screen, biochemical, bead-based, flow cytometry, scFv-GFP; binding (percent of control), % at 10 µM; hit rate 0.48% among 310,000; AID 588358, 2011; DSG3-coupled beads, scFv-anti-DSG3-GFP binding; hits give low values;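 active = binding more than 3 SD below its plate's average and above zero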;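 note: hits lower antibody fragment binding to DSG3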
HCV core dimer = inhibitors of HCV core protein dimerization, primary screen, biochemical, TR-FRET, high-throughput; hit rate 0.33% among 300,000; TR-FRET GST/Flag-core106 dimerization, 1536-well; inhibition, % at 5 µM;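 active = inhibition above the mean of all tested compounds plus 3 SD, set per screening campaign, cut at about 45% in these data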
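System: GST-tagged and Flag-tagged HCV core protein residues 1-106 / Input: core106 proteins, GST 13.5 nM and Flag 17 nM / Buffer or medium: KF-containing HEPES buffer, pH 7.45, DTT, CHAPS, BSA / Probe or stimulus: Eu-anti-GST and XL665-anti-Flag labelled anti-tag antibodies / Schedule: 4 h, 22.5 °C incubation / Technique: TR-FRET 671 and 617 nm emission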
Rce1 inh = yeast Rce1p protease inhibitors, primary screen, biochemical, fluorescence, cell-free homogeneous; CAAX prenyl protease 2 (Saccharomyces cerevisiae (strain ATCC 204508 / S288c)), Q03530; yeast membranes, quenched prenylated peptide cleavage fluorescence; hit rate 0.27% among 290,000; calls only;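 active = fall in fluorescence gain of 50% or more versus controls, with final raw signal at or below 3038400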;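 note: plate controls were neutral control wells for no effect and wells lacking membranes for full effect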
Target sequence (Q03530 whole entry, looked up): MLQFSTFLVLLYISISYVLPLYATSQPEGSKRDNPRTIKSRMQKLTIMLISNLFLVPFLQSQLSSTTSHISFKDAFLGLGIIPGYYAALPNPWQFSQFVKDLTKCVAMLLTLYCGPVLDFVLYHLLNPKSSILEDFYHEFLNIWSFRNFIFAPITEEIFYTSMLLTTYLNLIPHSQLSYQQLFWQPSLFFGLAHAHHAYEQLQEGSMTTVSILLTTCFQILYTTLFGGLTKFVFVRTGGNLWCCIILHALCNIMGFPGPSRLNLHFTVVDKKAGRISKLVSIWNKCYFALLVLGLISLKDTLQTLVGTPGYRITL
Tb MetRS conf = T. brucei MetRS inhibitors, confirmation, biochemical, luminescence | shares compounds with Tb MetRS inh | AID 624412, 2012 | hit rate 93% among 1,400 | T. brucei MetRS enzyme, luminescence (ATP depletion) | inhibition, % at 11.9 µM; in the data active = inhibition above about 7%
Jurkat cytotox = Jurkat T cell cytotoxicity, cytotoxicity control for T. brucei MetRS inhibitor project, luminescence, high throughput | shares compounds with Tb MetRS inh | Jurkat cells viability, ATP luminescence | inhibition, % at 8.3 µM | hit rate 12% among 1,400; in the data active = inhibition above about 15%;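 note: 0% = vehicle and 100% = reference inhibitor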
TbMetRS FP orth = T. brucei MetRS inhibitors, orthogonal assay for T. brucei MetRS inhibitor project, biochemical, fluorescence polarization; AID 651607, 2012; purified T. brucei MetRS; hit rate 44% among 1,400; shares compounds with Tb MetRS inh; inhibition, % at 11.9 µM; in the data active = inhibition above about 17%;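 note: 0% = vehicle wells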
Starred values were filed as active, the others as inactive; i = inactive; nt = no result shown.

SMILES | NadD block | Tb MetRS inh | Pemphigus Ab inh | HCV core dimer | Rce1 inh | Tb MetRS conf | Jurkat cytotox | TbMetRS FP orth
CCS(=O)(=O)c1nn2c(N)c(/C=C3/C=CC(=O)C(OC)=C3)c(=O)nc2s1 | -3 | 0 | 99 | -18 | i | nt | nt | nt
Cc1ccc(NC(=O)CN(C)C(=O)c2ccc(-n3cncn3)c([N+](=O)[O-])c2)cc1 | -1 | 10* | 31 | -4 | i | 38* | -1 | 16
CN(C)CCCN1C(=O)c2cc3ccccc3cc2C1=O | -5 | -1 | 114 | -2 | i | nt | nt | nt
C[C@H](NC(=O)[C@@H]1CCCN1C(=O)[C@@H]1CCCN1)c1ccccc1 | -1 | -1 | nt | nt | nt | nt | nt | nt
O=C(CCCOc1ccc(Cl)cc1Cl)N/N=C/c1ccco1 | 6 | 17* | 105 | 4 | i | 52* | 5 | 57*
CCOc1ccccc1C(=O)Nc1cc(C(=O)NCC(C)C)ccc1Cl | nt | nt | nt | 5 | i | nt | nt | nt
Cc1cc(C)cc(NC(=O)CCCSc2nc3ccccc3[nH]2)c1 | -4 | 11* | 98 | -1 | i | 22* | -4 | 10
CCc1ccc(C2C(=O)c3ccccc3C2=O)cc1 | 2 | 6.3* | 105 | -12 | i | 3 | 7 | -7
O=C(c1ccco1)N1CCN(C(=O)c2ccc(COc3ccc(Cl)cc3Cl)o2)CC1 | 12 | 5.9* | nt | 8 | i | 16* | 2 | 13
CCCCNc1nc(NCc2ccccc2)nc2ccccc12 | 6 | 10* | nt | nt | nt | 22* | 62* | 5
Cc1cnc(NC(=O)c2ccc(OCC3CCCO3)cc2)s1 (configuration not stated) | -5 | -1 | nt | 0 | i | nt | nt | nt
Cc1ccc(S(=O)(=O)/N=C2/NC(=O)/C(=C\c3cc(Br)cc(Br)c3O)S2)cc1 | 41* | 0 | 112 | nt | i | nt | nt | nt
C=CCc1cccc(CNc2nc3ccccc3n2C(C)C)c1O | -8 | 6.7* | 99 | -4 | i | 11* | 9 | 1
O=C(Nc1ccc(Cl)cc1)Nc1csc([N+](=O)[O-])c1 | -1 | 12* | 97 | -8 | i | 22* | 73* | 22*
COCCCNC(=S)NNC(=O)c1ccc(S(=O)(=O)N2CCC(C)CC2)cc1 | 3 | 59* | 76 | -4 | i | 80* | 3 | 50*
O=C(COc1ccc(Br)cc1)NNC(=O)c1ccc(-n2cncn2)c([N+](=O)[O-])c1 | 2 | 20* | 96 | nt | nt | 54* | 1 | 23*
C=CCn1c(NC(=O)c2ccccc2Cl)c(C#N)c2nc3ccccc3nc21 | 3 | 6.8* | 96 | 0 | i | 0 | -2 | 6
CCOC(=O)c1cc(-c2ccccc2)sc1NC(=O)C(C)Sc1nnc(C)s1 (configuration not stated) | -2 | 0 | 82 | -5 | i | nt | nt | nt
COCCn1c(SCc2cccnc2)nnc1-c1ccco1 | 1 | 0 | nt | -3 | i | nt | nt | nt
Clc1cccc(N/N=C(\Cc2nc3ccccc3[nH]2)c2ccccc2)c1 | 8 | 59* | 130 | 2 | i | 90* | 3 | 98*
N#Cc1ccc(Sc2nc3ccccc3[nH]2)cc1C#N | 2 | 17* | nt | 0 | i | 29* | 0 | 14
Oc1ccc(CNc2ccccc2)c2cccnc12 | 25 | 0 | 95 | -11 | nt | nt | nt | nt
COc1ccc(-n2nnc3c(SCC(=O)c4ccccc4)ncnc32)cc1 | -10 | 0 | 109 | -2 | i | nt | nt | nt
COc1ccc(C/C(C)=N/NC(=S)Nc2ccccc2F)cc1 | -3 | -1 | 90 | 1 | i | nt | nt | nt
O=c1c(Br)ccc(Br)cc1Br | 14 | 0 | 115 | nt | nt | nt | nt | nt
SMILES | NadD block | Tb MetRS inh | Pemphigus Ab inh | HCV core dimer | Rce1 inh | Tb MetRS conf | Jurkat cytotox | TbMetRS FP orth
CCCc1c(NC(=O)Nc2ccc(F)cc2)cnn1-c1ccccc1 | -7 | 7.1* | 110 | -4 | i | 17* | -7 | 8
N#CCSc1ccccc1NC(=O)COC(=O)CCN1C(=O)C2CC=CCC2C1=O (configuration not stated) | -7 | 0 | 100 | nt | nt | nt | nt | nt
CN(C)c1ccc(-c2[nH][nH]c(=O)c2NC(=O)c2ccc3ccccc3n2)cc1 | 20 | 13* | nt | nt | nt | 1 | 6 | 2
NC(=O)c1cccc(-c2ccnc3c2CC(C(=O)Nc2ccc(Cl)cc2)O3)c1 (configuration not stated) | 3 | 52* | nt | nt | nt | 70* | 5 | 47*
COc1ccc(-c2ccc(S(=O)(=O)n3nc(OC(=O)c4cccs4)cc3N)cc2)cc1 | 4 | 0 | 106 | -11 | i | nt | nt | nt
CC(C)CCNC(=O)c1cc(-c2ccco2)nc2ccccc12 | -4 | -1 | 108 | -2 | i | nt | nt | nt
CC(=O)NCCCOc1ccc([N+](=O)[O-])cc1Cl | -1 | 7.3* | 92 | -11 | i | 14* | -1 | 5
Cc1ccc([N+](=O)[O-])cc1S(=O)(=O)N(C(=O)c1ccncc1)c1ccc2oc3c(c2c1)CCCC3 | 28 | -1 | 100 | 19 | i | nt | nt | nt
O=C(Nc1ccc2oc(-c3ccc4ccccc4c3)nc2c1)c1ccc2c(c1)OCCO2 | 18 | 0 | 99 | 2 | i | nt | nt | nt
c1ccc2c(c1)nc(N1CCOCC1)c1c3ccccc3[nH]c21 | 4 | 12* | 100 | -1 | i | 4 | -3 | 5
Cc1[nH]n(-c2ccccc2)c(=O)c1-c1cccc(Cl)c1 | 5 | 0 | 89 | -13 | i | nt | nt | nt
O=C(NCc1cc(Cl)cc(Cl)c1)c1ccc2nc([C@H]3C[C@H](O)[C@@H](CO)O3)[nH]c2c1 | 0 | 22* | nt | nt | nt | 49* | -2 | 33*
